Assay results taken from ChEMBL document CHEMBL1127475, “Novel amidine-containing peptidyl phosphonates as irreversible inhibitors for blood coagulation and related serine proteases” (J Med Chem, 1994).
Activity calls are given as the source filed them. No cut-off for these calls is given here.

Assays:
[1] = target: Prothrombin (Homo sapiens) (UniProt P00734); assay: The compound was measured for inhibitory activity against human thrombin
Procedure, shortened: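 Human thrombin (0.03–2.3 μM) was incubated at 25 °C with inhibitor (1.7–420 μM) in 0.1 M Hepes, 0.5 M NaCl, pH 7.5, 8–12% Me2SO. Residual activity in withdrawn aliquots was measured with Z-Arg-SBzl (80–90 μM) and 4,4'-dithiodipyridine at 394 nm. kobs from ln v0/vt vs time; kobs/[I] typically averaged from duplicate or triplicate experiments.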

[2] = target: T1, Serine protease 1 (Bos taurus) (UniProt P00760); assay: The compound was measured for inhibitory activity against bovine trypsin
T1 sequence (whole entry): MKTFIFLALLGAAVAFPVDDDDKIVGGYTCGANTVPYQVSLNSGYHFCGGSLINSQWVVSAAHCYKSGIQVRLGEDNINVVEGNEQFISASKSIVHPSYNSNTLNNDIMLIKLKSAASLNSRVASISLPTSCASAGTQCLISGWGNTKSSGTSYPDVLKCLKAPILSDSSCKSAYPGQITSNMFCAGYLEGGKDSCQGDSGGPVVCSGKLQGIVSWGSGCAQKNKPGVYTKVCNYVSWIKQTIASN
Procedure, shortened: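 Inactivation by incubation: enzyme (0.03–2.3 μM) with inhibitor (1.7–420 μM) added from Me2SO (8–12% final) in 0.1 M Hepes, 0.01 M CaCl2, pH 7.5, 25 °C. Aliquots withdrawn over time; residual activity read with Z-Phe-Gly-Arg-NA (100–120 μM) at 410 nm. kobs from ln v0/vt vs time; kobs/[I] typically averaged from duplicate or triplicate runs.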

[3] = target: T2, Coagulation factor XII (Homo sapiens) (UniProt P00748); assay: (§1) The compound was measured for inhibitory activity against human coagulation factor XII
T2 sequence (whole entry): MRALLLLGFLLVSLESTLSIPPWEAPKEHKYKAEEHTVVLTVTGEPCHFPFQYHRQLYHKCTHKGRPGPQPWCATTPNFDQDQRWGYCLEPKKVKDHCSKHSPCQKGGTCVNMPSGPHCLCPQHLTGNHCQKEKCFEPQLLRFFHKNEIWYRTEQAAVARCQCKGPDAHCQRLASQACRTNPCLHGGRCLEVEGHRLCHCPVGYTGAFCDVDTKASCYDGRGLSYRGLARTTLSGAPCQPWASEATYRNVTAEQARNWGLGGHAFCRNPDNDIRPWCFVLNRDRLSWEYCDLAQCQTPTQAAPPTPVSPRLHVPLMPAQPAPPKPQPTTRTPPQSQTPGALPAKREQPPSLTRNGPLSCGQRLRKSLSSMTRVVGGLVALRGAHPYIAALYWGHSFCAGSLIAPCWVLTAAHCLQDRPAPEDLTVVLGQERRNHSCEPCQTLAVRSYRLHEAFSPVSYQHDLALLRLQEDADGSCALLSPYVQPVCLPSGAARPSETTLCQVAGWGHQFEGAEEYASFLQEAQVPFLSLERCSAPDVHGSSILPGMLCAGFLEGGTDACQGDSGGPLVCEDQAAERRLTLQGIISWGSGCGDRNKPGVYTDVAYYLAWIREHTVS
Procedure, shortened: (§2)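 Enzymes (plasma kallikrein and factor XIIa of human origin) at 0.03–2.3 μM were incubated at 25 °C with inhibitor (1.7–420 μM) in 0.1 M Hepes, 0.01 M CaCl2, pH 7.5, 8–12% Me2SO. Timed aliquots were assayed for residual activity with Z-Arg-SBzl (80–90 μM) plus 4,4'-dithiodipyridine, read at 394 nm. Pseudo-first-order kobs came from ln v0/vt vs time; kobs/[I] typically averaged from duplicate or triplicate runs.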

[4] = target: Plasma kallikrein (Homo sapiens) (UniProt P03952); assay: The compound was measured for inhibitory activity against human plasma kallikrein; assay type: cell-free; procedure, shortened: as §2
Sequence of Plasma kallikrein (Homo sapiens) (P03952 20-390 limits assumed): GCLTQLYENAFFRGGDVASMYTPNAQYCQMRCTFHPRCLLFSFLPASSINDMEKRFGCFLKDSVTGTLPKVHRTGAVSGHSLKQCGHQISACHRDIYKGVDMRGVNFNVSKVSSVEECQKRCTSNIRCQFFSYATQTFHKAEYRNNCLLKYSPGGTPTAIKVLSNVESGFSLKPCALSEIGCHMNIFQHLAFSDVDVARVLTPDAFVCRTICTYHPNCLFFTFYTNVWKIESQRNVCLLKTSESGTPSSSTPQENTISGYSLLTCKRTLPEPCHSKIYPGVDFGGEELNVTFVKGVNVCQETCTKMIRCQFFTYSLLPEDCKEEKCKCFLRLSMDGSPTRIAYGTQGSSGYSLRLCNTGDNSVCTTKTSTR
Sequence of Plasma kallikrein (Homo sapiens) (P03952 391-638 limits assumed): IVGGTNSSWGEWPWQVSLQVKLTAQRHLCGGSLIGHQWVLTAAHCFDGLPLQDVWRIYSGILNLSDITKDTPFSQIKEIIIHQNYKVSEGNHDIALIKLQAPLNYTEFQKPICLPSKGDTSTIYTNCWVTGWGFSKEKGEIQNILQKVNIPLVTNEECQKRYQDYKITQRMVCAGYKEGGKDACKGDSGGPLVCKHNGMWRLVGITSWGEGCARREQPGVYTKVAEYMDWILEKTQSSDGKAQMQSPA

Prothrombin (Bos taurus) = Prothrombin (Bos taurus) (UniProt P00735); assay: (§3) The compound was measured for inhibitory activity against bovine thrombin
[5] = target: T3, Coagulation factor XII (Bos taurus) (UniProt P98140); assay: as §1; procedure, shortened: as §2
T3 sequence (whole entry): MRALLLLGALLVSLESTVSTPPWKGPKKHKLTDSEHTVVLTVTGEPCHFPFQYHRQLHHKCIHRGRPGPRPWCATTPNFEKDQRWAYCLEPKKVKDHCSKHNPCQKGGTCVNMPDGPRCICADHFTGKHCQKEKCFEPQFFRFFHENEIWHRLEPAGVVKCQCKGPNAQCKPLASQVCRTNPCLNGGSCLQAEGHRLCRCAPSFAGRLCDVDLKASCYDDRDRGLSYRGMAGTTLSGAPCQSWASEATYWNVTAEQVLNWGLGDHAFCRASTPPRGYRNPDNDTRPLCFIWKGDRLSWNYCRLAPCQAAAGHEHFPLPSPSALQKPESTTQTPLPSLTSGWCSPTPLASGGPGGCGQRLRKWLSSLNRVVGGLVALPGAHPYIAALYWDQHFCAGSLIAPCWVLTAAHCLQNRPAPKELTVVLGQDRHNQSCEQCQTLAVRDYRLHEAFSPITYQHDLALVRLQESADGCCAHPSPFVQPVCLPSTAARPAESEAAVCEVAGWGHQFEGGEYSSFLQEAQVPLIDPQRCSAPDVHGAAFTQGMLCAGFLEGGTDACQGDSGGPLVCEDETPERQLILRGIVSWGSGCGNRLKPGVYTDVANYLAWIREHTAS

[6] = target: Prothrombin (Homo sapiens) (UniProt P00734); assay: as §3
[7] = target: T1, Serine protease 1 (Bos taurus); assay: The compound was measured for inhibitory activity against bovine trypsin; NI=No inhibition
Procedure, shortened: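 Irreversible inactivation by incubation: enzyme (0.03–2.3 µM) mixed with inhibitor (1.7–420 µM, added in Me2SO, 8–12% final) in 0.1 M Hepes, 0.01 M CaCl2, pH 7.5, at 25 °C. Aliquots were taken over time and residual activity read with Z-Phe-Gly-Arg-NA (100–120 µM) at 410 nm. kobs came from ln v0/vt vs time, and kobs/[I] from the average of duplicate or triplicate runs.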

[8] = target: Prothrombin (Homo sapiens) (UniProt P00734); assay: The compound was measured for inhibitory activity against human thrombin; NI=No inhibition
Procedure, shortened: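 Human thrombin (0.03–2.3 µM) was incubated with inhibitor (1.7–420 µM, added in Me2SO, 8–12% final) in 0.1 M Hepes, 0.5 M NaCl, pH 7.5, at 25 °C. Timed aliquots were assayed for residual activity with Z-Arg-SBzl (80–90 µM) plus 4,4'-dithiodipyridine at 394 nm. Pseudo-first-order kobs came from ln v0/vt vs time, and kobs/[I] was typically averaged over duplicate or triplicate experiments.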

Structure (SMILES)	K obs / 1 [1] [M⁻¹ s⁻¹]	K obs / 1 [2] [M⁻¹ s⁻¹]	K obs / 1 [3] [M⁻¹ s⁻¹]	K obs / 1 [4] [M⁻¹ s⁻¹]	K obs / 1 (Prothrombin (Bos taurus)) [M⁻¹ s⁻¹]	further results
N=C(N)c1ccc(C[C@H](NC(=O)OCc2ccccc2)P(=O)(Oc2ccccc2)Oc2ccccc2)cc1	0.2	24	–	–	–	–
N=C(N)c1ccc(C(NC(=O)[C@@H]2CCCN2C(=O)[C@@H](N)Cc2ccccc2)P(=O)(Oc2ccccc2)Oc2ccccc2)cc1 (some centres undefined)	700	110	2.8	250	730	–
N=C(N)c1ccc(C[C@H](N)P(=O)(Oc2ccccc2)Oc2ccccc2)cc1	2.2	32	–	–	–	–
CC(C)(C)OC(=O)N[C@@H](Cc1ccccc1)C(=O)N1CCC[C@H]1C(=O)NC(c1ccc(C(=N)N)cc1)P(=O)(Oc1ccccc1)Oc1ccccc1 (some centres undefined)	11000	2200	52	160	12000	–
N=C(N)c1ccc(C(NC(=O)CNS(=O)(=O)c2ccc3ccccc3c2)P(=O)(Oc2ccccc2)Oc2ccccc2)cc1 (centres undefined)	–	470	–	960	–	K obs / 1 [5]: 25 M⁻¹ s⁻¹; K obs / 1 [6]: 170 M⁻¹ s⁻¹
CC(C)(C)OC(=O)N[C@@H](Cc1ccccc1)C(=O)N1CCC[C@H]1C(=O)N[C@@H](Cc1ccc(C(=N)N)cc1)P(=O)(Oc1ccccc1)Oc1ccccc1	0.7	130	–	–	–	–
CCOP(=O)(OCC)[C@H](Cc1ccc(C(=N)N)cc1)NC(=O)[C@@H]1CCCN1C(=O)OCc1ccccc1	–	–	–	–	–	K obs / 1 [7]: inactive; K obs / 1 [8]: inactive
CC(=O)N[C@H](Cc1ccccc1)C(=O)N1CCC[C@H]1C(=O)N[C@@H](CCCN=C(N)N)P(=O)(Oc1ccccc1)Oc1ccccc1	1200	–	–	–	–	–
N=C(N)c1ccc(C(NC(=O)[C@@H]2CCCN2C(=O)OCc2ccccc2)P(=O)(Oc2ccccc2)Oc2ccccc2)cc1 (some centres undefined)	20	100	2.6	60	70	–
N=C(N)c1ccc(C(NC(=O)OCc2ccccc2)P(=O)(Oc2ccccc2)Oc2ccccc2)cc1 (centres undefined)	80	–	20	18000	170	–
N=C(N)c1ccc(C[C@H](NC(=O)[C@@H]2CCCN2C(=O)[C@@H](N)Cc2ccccc2)P(=O)(Oc2ccccc2)Oc2ccccc2)cc1	54	50	–	–	–	–
